CC50, IC50 and selectivity ratio data for 14 compounds are collected here from ChEMBL document CHEMBL1143625, “Bisphosphonate inhibitors of Toxoplasma gondi growth: in vitro, QSAR, and in vivo investigations” (J Med Chem, 2005).

Structures are written as SMILES.

The test system of one data set is KB. Nature of the data set: Lethal dose required to inhibit the growth of human KB (nasopharyngeal carcinoma) cell line. It counts as functional. Particulars: read-out: LD50 (the source's name).
The test system of data set [1] is HFF. As to the kind of experiment: Inhibitory concentration against the growth of Toxoplasma gondii overexpressing FPPS enzyme in human foreskin fibroblast monolayer cells; (control = 0.60 uM, experiment 1). It counts as functional, cell-based. In outline:
(§1)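 FPPS-overexpressing T. gondii line: 2F clone tachyzoites (beta-galactosidase) electroporated with 50 µg ptubTgFPPS-FLAG/sagCAT. Stable lines were selected with 20 µM chloramphenicol and cloned by limiting dilution, giving 4-5-fold more FPPS by Western blot. Assay: compounds serially diluted in medium on confluent HFF; 10^4 tachyzoites/mL (filtered 3 µm, needle-passed); 48 h at 37 °C. Lysis, then CPRG read at 570 nm; IC50 from rectangular hyperbolic fit of % inhibition.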

Data set [2] has as its system HFF. Nature of the data set: Inhibitory concentration against the growth of Toxoplasma gondii overexpressing FPPS enzyme in human foreskin fibroblast monolayer cells; (control = 1.1 uM, experiment 2). It counts as functional, cell-based. In outline: as §1
A short description of data set [3]: In vitro inhibitory concentration against the growth of Toxoplasma gondii in human foreskin fibroblast monolayer cells (HFF cells). Type of data set: functional, cell-based. The method, boiled down: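 T. gondii 2F clone tachyzoites expressing β-galactosidase, kept in HFF in DMEM with 10% FBS, 2 mM glutamine and 1 mM pyruvate. Confluent HFF monolayers were given serially diluted drug in medium, then 10^4 filtered, needle-passed tachyzoites/mL, and held 48 h at 37 °C. Cells were lysed at 50 °C, and CPRG turnover was read at 570 nm. IC50 came from a hyperbolic fit of % inhibition against concentration.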

Data set [4] deals with HFF. Nature of the data set: Inhibitory concentration against the growth of Toxoplasma gondii overexpressing FPPS enzyme in human foreskin fibroblast monolayer cells; (control = 0.79 uM, experiment 3). Type of data set: functional, cell-based. In outline: as §1
Data set [5] in a line: Therapeutic index (TI) value as ratio of lethal dose (LD50) to the inhibitory concentration (IC50). Type of data set: cell-based. Conditions: human, KB cells; read-out: TI.
Data set [6] has as its system HFF. As to the kind of experiment: Inhibitory concentration against the growth of Toxoplasma gondii overexpressing FPPS enzyme in human foreskin fibroblast monolayer cells; (control = 2.5 uM, experiment 2). It counts as functional, cell-based. In outline:
as §1

Data set [7] relates to HFF. As to the kind of experiment: Inhibitory concentration against the growth of Toxoplasma gondii overexpressing FPPS enzyme in human foreskin fibroblast monolayer cells; (control = 2.2 uM, experiment 1). Type of data set: functional, cell-based. In outline:
as §1

Data set [8] concerns HFF. As to the kind of experiment: Inhibitory concentration against the growth of Toxoplasma gondii overexpressing FPPS enzyme in human foreskin fibroblast monolayer cells; (control = 2.4 uM, experiment 3). Type of data set: functional, cell-based. In outline:
as §1

Data set [9] has as its system HFF. Nature of the data set: Inhibitory concentration against the growth of Toxoplasma gondii overexpressing FPPS enzyme in human foreskin fibroblast monolayer cells; (control = 0.29 uM). Type of data set: functional, cell-based. In outline: as §1
Data set [10] concerns HFF. Nature of the data set: Inhibitory concentration against the growth of Toxoplasma gondii overexpressing FPPS enzyme in human foreskin fibroblast monolayer cells; (control = 0.28 uM, experiment 3). It counts as functional, cell-based. The method, boiled down:
as §1

The subject of data set [11] is HFF. Nature of the data set: Inhibitory concentration against the growth of Toxoplasma gondii overexpressing FPPS enzyme in human foreskin fibroblast monolayer cells; (control = 0.30 uM, experiment 2). It counts as functional, cell-based. The method, boiled down:
as §1

Data set [12] relates to HFF. Nature of the data set: Inhibitory concentration against the growth of Toxoplasma gondii overexpressing FPPS enzyme in human foreskin fibroblast monolayer cells; (control = 0.12 uM, experiment 1). It counts as functional, cell-based. In outline: as §1
The subject of data set [13] is HFF. Nature of the data set: Inhibitory concentration against the growth of Toxoplasma gondii overexpressing FPPS enzyme in human foreskin fibroblast monolayer cells; (control = 0.55 uM, experiment 3). It counts as functional, cell-based. The method, boiled down:
as §1

Data set [14] has as its system HFF. Nature of the data set: Inhibitory concentration against the growth of Toxoplasma gondii overexpressing FPPS enzyme in human foreskin fibroblast monolayer cells; (control = 0.62 uM, experiment 1). Type of data set: functional, cell-based. The method, boiled down: as §1
The test system of data set [15] is HFF. Nature of the data set: Inhibitory concentration against the growth of Toxoplasma gondii overexpressing FPPS enzyme in human foreskin fibroblast monolayer cells; (control = 0.15 uM, experiment 2). Type of data set: functional, cell-based. The method, boiled down: as §1

As usually defined, the IC50 is the midpoint of a concentration-inhibition curve. Regarding `O=P(O)(O)C(O)(Cn1ccnc1)P(=O)(O)O` [ZOLEDRONIC ACID], the CC50 in the data set on KB was found to be 63.7 µM. Moreover, the IC50 in the data set on HFF [1] amounted to 7.8 µM; in the data set on HFF [2] it was 8.3 µM; in [3], 0.79 µM; in the data set with HFF [4], 7.8 µM. Further, in data set [5], the selectivity ratio was determined as 80.9.
As to `CCCCCCCCC(O)(P(=O)(O)O)P(=O)(O)O`, the IC50 with HFF [6] was determined as 5.8 µM; in the data set on HFF [7], 3.3 µM; in [3] it was 2.38 µM; in the data set on HFF [8], 5.8 µM.
For `O=C1C(O)=C([C@H]2CC[C@H](c3ccc(Cl)cc3)CC2)C(=O)c2ccccc21` [ATOVAQUONE], in the data set with HFF [9], the IC50 stood at 0.28 µM. This lies in the sub-micromolar range.
Regarding `O=P(O)(O)C(O)(Cc1cccnc1)P(=O)(O)O` [RISEDRONIC ACID], the CC50 in the data set with KB came out at 255 µM. The IC50 in [3] was 2.4 µM. Also, the selectivity ratio in data set [5] worked out at 106.
With `CCCCCCCCCCC(O)(P(=O)(O)O)P(=O)(O)O`, the IC50 in the data set with HFF [10] came to 1.7 µM; with HFF [11] it was 1.2 µM; in data set [3] it was 0.28 µM; in the data set with HFF [12] it was 1.1 µM. Also, the CC50 in the data set on KB was > 826 µM. Further, the selectivity ratio in data set [5] was > 2950.
Take `O=P(O)(O)C(O)(Cc1ccncc1)P(=O)(O)O`: the CC50 in the data set on KB stood at 171 µM. The same compound came in with a half-maximal inhibitory concentration (IC50) in data set [3] of 3.5 µM. In [5], the selectivity ratio amounted to 48.9.
`CCCCN(CC)C(P(=O)(O)O)P(=O)(O)O` [(BUTYL(ETHYL)AMINO)METHYLENEDIPHOSPHONIC ACID]: the CC50 in the data set on KB was > 1060 µM. For the same compound, the midpoint of inhibition in [3], the IC50, lay at 132 µM. Further, the selectivity ratio in data set [5] was > 7.99.
On to `O=P(O)(O)C(NC1CCCCCCC1)P(=O)(O)O` [(CYCLOOCTYLAMINO)METHYLENEDIPHOSPHONIC ACID], for which the CC50 in the data set on KB was found to be 354 µM. In data set [3], this compound showed an IC50 of 43.2 µM. Besides, in data set [5], the selectivity ratio worked out at 8.19.
For the compound `O=P(O)(O)C(O)(CCc1cccnc1)P(=O)(O)O`, the CC50 with KB was > 804 µM. This compound also yielded an IC50 in data set [3] of 147 µM. Moreover, the selectivity ratio in data set [5] is > 5.46.
Take `CCCCNC(P(=O)(O)O)P(=O)(O)O` [(BUTYLAMINO)METHYLENEDIPHOSPHONIC ACID]: the CC50 with KB stood at 212 µM. Also, it took 76.1 µM to reach half-maximal inhibition in data set [3] (IC50). Also, the selectivity ratio in [5] turned out to be 2.78.
Take `CCCCCCCCCC(O)(P(=O)(O)O)P(=O)(O)O`: in the data set with KB, the CC50 was > 892 µM. Also, the IC50 worked out at 1.7 µM in the data set on HFF [13], 0.55 µM in data set [3], 1.9 µM in the data set with HFF [14] and 0.57 µM in the data set with HFF [15]. In addition, in data set [5], the selectivity ratio was > 1620.
`O=P(O)(O)C(Nc1nccc2ccccc12)P(=O)(O)O`: the CC50 with KB is 673 µM. 20.9 µM corresponded to half-maximal inhibition in data set [3] (IC50). For the same compound, the selectivity ratio in [5] worked out at 32.2.
As to `NCCCCCC(O)(P(=O)(O)O)P(=O)(O)O` [NERIDRONIC ACID], the CC50 in the data set on KB stood at 680 µM. In [3], 59.7 µM corresponded to half-maximal inhibition (IC50). Moreover, in data set [5], the selectivity ratio amounted to 11.4.
With `CCCCCCC(O)(P(=O)(O)O)P(=O)(O)O`, the CC50 in the data set with KB worked out at 107 µM. Also, the IC50 in data set [3] stood at 25.3 µM. In addition, in data set [5], the selectivity ratio was found to be 4.23.
